Here are results for 4 compounds from ChEMBL document CHEMBL1154240, “Molecular-targeted antitumor agents. 19. Furospongolide from a marine Lendenfeldia sp. sponge inhibits hypoxia-inducible factor-1 activation in breast tumor cells” (J Nat Prod, 2008).

Each structure is given as a SMILES string. Calls of active or inactive are those of the source. No cut-off for these calls is given here. Bounds are passed on as bounds.

Data set [1] deals with MCF7. The data set can be described thus: Cytotoxicity against human MCF7 cells under hypoxic condition after 48 hrs by natural red method. The data set is classed as functional, cell-based. The note with it: MCF7, 48 h. The method in brief:
(§1)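 Cells plated at 30,000/well in DMEM/F12 with 10% FCS and antibiotics and left overnight, then given compound in serum-free DMEM/F12. After a 30 min pre-exposure, incubation ran 48 h under normoxia (5% CO2/95% air) or hypoxia (1% O2/5% CO2/94% N2). Viability was read by neutral red, expressed as % inhibition, from one experiment in triplicate.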

Data set [2] has as its target Hypoxia-inducible factor 1-alpha (Homo sapiens) (UniProt Q16665). The data set can be described thus: Inhibition of hypoxia-induced nuclear HIF1alpha in human T47D cells at 10 uM after 4 hrs by Western blot analysis. The class given is cell-based. A general note: In western blotting, separated proteins are transferred to a membrane and probed.
Data set [3] has as its system T47D. The data set can be described thus: Cytotoxicity against human T47D cells under hypoxic conditions at 30 uM after 48 hrs by natural red method. The class given is functional. The method in brief:
as §1

The test system of data set [4] is MCF7. The data set can be described thus: Cytotoxicity against human MCF7 cells under normoxic condition after 48 hrs by natural red method. The note with it: MCF7, 48 h. The data set is classed as functional, cell-based. The method in brief: as §1
Data set [5] has as its system T47D. Briefly: Inhibition of electron transport protein complex 4 in human T47D cells assessed as decrease in oxygen consumption at 30 uM pretreated for 2 hrs before TMPD/ascorbate addition by mitochondrial respiration assay. The class given is cell-based. The method in brief:
(§2)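 T47D cells permeabilized with 30 μM digitonin in Clark-electrode chamber containing buffer of 20 mM HEPES pH 7.3, 120 mM KCl, 2 mM KH2PO4, 2 mM MgCl2, 1 mM EGTA, 0.3% fat-free BSA. Substrates: 5 mM pyruvate + 5 mM malate (complex I), 5 mM succinate (complex II), 5 mM ascorbate + 0.2 mM TMPD (complex IV); rotenone and antimycin A as inhibitors. Oxygen consumption monitored.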

The test system of data set [6] is T47D. The data set can be described thus: Inhibition of 1,10-phenanthroline-induced VEGF secretion in human T47D cells at 30 uM after 16 hrs by ELISA. The class given is functional, cell-based. The method in brief:
(§3)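 T47D plated at 356,000 cells/well and left overnight at 37°C. Compound added in serum-free DMEM/F12 for 30 min under air, then 16 h under hypoxia (1% O2/5% CO2/94% N2) or with 10 μM 1,10-phenanthroline. Secreted VEGF in conditioned medium was measured by ELISA and normalized to total lysate protein (BCA).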
A general note: ELISA stands for enzyme-linked immunosorbent assay.

The test system of data set [7] is PC-3. Briefly: Cytotoxicity against human PC3 cells under hypoxic condition after 48 hrs by natural red method. Particulars: PC-3, 48 h. The class given is functional, cell-based. The method in brief: as §1
In data set [8] the test system is T47D. Briefly: Inhibition of electron transport protein complex 3 in human T47D cells assessed as decrease in oxygen consumption at 30 uM pretreated for 2 hrs before succinate addition by mitochondrial respiration assay. The data set is classed as cell-based. The method in brief:
as §2

Data set [9] has as its system T47D. The data set can be described thus: Cytotoxicity against human T47D cells under normoxic condition after 48 hrs by natural red method. The class given is functional, cell-based. The method in brief: as §1
Data set [10] deals with PC-3. Briefly: Cytotoxicity against human PC3 cells under normoxic condition after 48 hrs by natural red method. The data set is classed as functional, cell-based. The note with it: PC-3, 48 h. The method in brief: as §1
The target of data set [11] is Hypoxia-inducible factor 1-alpha (Homo sapiens) (UniProt Q16665). Briefly: Inhibition of 1,10-phenanthroline-induced nuclear HIF1alpha in human T47D cells at 10 uM after 4 hrs by Western blot analysis. The class given is cell-based.
Chain of Hypoxia-inducible factor 1-alpha (Homo sapiens) (Q16665 whole entry, looked up): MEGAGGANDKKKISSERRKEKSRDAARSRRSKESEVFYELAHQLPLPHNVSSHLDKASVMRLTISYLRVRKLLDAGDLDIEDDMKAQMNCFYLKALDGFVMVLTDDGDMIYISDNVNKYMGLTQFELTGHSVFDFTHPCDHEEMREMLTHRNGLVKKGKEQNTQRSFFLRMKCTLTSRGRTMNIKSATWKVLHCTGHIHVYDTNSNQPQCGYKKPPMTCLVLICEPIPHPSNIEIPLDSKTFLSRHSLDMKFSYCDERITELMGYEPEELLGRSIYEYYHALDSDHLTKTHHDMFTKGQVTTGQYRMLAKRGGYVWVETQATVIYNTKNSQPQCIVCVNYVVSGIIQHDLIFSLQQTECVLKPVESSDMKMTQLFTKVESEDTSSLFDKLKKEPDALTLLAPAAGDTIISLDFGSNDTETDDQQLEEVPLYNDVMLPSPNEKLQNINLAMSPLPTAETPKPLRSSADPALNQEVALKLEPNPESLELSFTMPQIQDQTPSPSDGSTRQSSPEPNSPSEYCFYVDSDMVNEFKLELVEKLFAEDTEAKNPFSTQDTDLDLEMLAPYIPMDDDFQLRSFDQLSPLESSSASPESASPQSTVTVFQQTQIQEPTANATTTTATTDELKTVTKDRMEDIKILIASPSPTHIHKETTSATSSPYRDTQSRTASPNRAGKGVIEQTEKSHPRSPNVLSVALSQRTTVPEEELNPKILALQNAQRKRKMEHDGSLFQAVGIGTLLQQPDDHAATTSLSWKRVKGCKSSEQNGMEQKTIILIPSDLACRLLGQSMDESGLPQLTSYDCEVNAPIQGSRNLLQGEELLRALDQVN
The subject of data set [12] is MDA-MB-231. Briefly: Cytotoxicity against human MDA-MB-231 cells under hypoxic condition after 48 hrs by natural red method. The class given is functional, cell-based. The note with it: MDA-MB-231, 48 h. The method in brief:
as §1

In data set [13] the target is T1, Hypoxia inducible factors; HIF-1-alpha, HIF-2-alpha (Homo sapiens, UniProt Q16665+Q99814). The data set can be described thus: Inhibition of hypoxia-induced HIF1 activation in human T47D cells at 30 uM after 16 hrs by pTK-HRE3-luciferase reporter gene assay. The data set is classed as cell-based. The method in brief:
(§4)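 Cells transiently transfected with the pHRE-TK-Luc reporter (HIF-1) or the CMV-driven pGL3-Control plasmid, given compound, then exposed for 16 h to hypoxia (1% O2/5% CO2/94% N2, 37°C) or 10 μM 1,10-phenanthroline. Luciferase read-out: % inhibition = (1 − treated/induced light output) × 100. One experiment in triplicate.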
(In general: A reporter such as luciferase makes a cellular process visible.)

In data set [14] the target is T1, Hypoxia inducible factors; HIF-1-alpha, HIF-2-alpha. Briefly: Inhibition of hypoxia-induced HIF1 activation in human T47D cells after 16 hrs by pTK-HRE3-luciferase reporter gene assay. The class given is cell-based. The method in brief:
as §4

The subject of data set [15] is T47D. The data set can be described thus: Inhibition of cellular respiration in human T47D cells assessed as oxygen consumption at 10 uM. The class given is functional. The method in brief:
(§5)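 Intact T47D cells (5×10^6, equilibrated to 30°C) in 1 mL serum- and antibiotic-free DMEM/F12, with 17.5 mM glucose as substrate, in a Clark-type oxygen electrode. After 15 min baseline, compound in isopropyl alcohol injected at 3 min intervals. Oxygen consumption measured in triplicate; one-way ANOVA with Bonferroni post test.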

Data set [16] deals with T47D. The data set can be described thus: Inhibition of hypoxia-induced VEGF secretion in human T47D cells after 16 hrs by ELISA. The data set is classed as functional, cell-based. The method in brief:
as §3

The target of data set [17] is T1, Hypoxia inducible factors; HIF-1-alpha, HIF-2-alpha. Briefly: Inhibition of hypoxia-induced HIF1 activation in human PC3 cells after 16 hrs by pTK-HRE3-luciferase reporter gene assay. The class given is cell-based. The note with it: pc-3. The method in brief: as §4
Data set [18] has as its system T47D. Briefly: Inhibition of electron transport protein complex 2 in human T47D cells assessed as decrease in oxygen consumption at 30 uM pretreated for 2 hrs before succinate addition by mitochondrial respiration assay. The data set is classed as cell-based. The method in brief: as §2
Data set [19] concerns the target Aryl hydrocarbon receptor nuclear translocator (Homo sapiens) (UniProt P27540). Briefly: Inhibition of hypoxia-induced nuclear HIF1beta in human T47D cells at 10 uM after 4 hrs by Western blot analysis. The class given is cell-based.
Data set [20] concerns T47D. Briefly: Cytotoxicity against human T47D cells under hypoxic condition after 48 hrs by natural red method. The class given is functional, cell-based. The method in brief: as §1
In data set [21] the test system is T47D. The data set can be described thus: Inhibition of cellular respiration in human T47D cells assessed as oxygen consumption at 30 uM. The data set is classed as functional, cell-based. The method in brief: as §5
Data set [22] relates to T47D. Briefly: Inhibition of electron transport protein complex 1 in human T47D cells assessed as decrease in oxygen consumption at 30 uM pretreated for 2 hrs before malate and pyruvate addition by mitochondrial respiration assay. The class given is cell-based. The method in brief:
as §2

The target of data set [23] is T1, Hypoxia inducible factors; HIF-1-alpha, HIF-2-alpha. Briefly: Inhibition of 1,10-phenanthroline-induced HIF1 activation in human T47D cells after 16 hrs by pTK-HRE3-luciferase reporter gene assay. The class given is cell-based. The method in brief: as §4
Data set [24] shares this target. Briefly: Inhibition of 1,10-phenanthroline-induced HIF1 activation in human PC3 cells after 16 hrs by pTK-HRE3-luciferase reporter gene assay. The class given is cell-based. The note with it: pc-3. The method in brief:
as §4

The nature of data set [25]: Selectivity for inhibition of hypoxia-induced HIF1 activation in human T47D cells over cytotoxicity to human T47D cells. The class given is toxicity, cell-based.
Data set [26] relates to MDA-MB-231. Briefly: Cytotoxicity against human MDA-MB-231 cells under normoxic condition after 48 hrs by natural red method. The data set is classed as functional, cell-based. Particulars: MDA-MB-231, 48 h. The method in brief: as §1
A short description of data set [27]: Selectivity ratio of IC50 for inhibition of hypoxia-induced HIF1 activation in human T47D cells to IC50 for cytotoxicity to human T47D cells. The data set is classed as toxicity, cell-based. Particulars: read-out: Ratio IC50.

Chain of Aryl hydrocarbon receptor nuclear translocator (Homo sapiens) (P27540 whole entry): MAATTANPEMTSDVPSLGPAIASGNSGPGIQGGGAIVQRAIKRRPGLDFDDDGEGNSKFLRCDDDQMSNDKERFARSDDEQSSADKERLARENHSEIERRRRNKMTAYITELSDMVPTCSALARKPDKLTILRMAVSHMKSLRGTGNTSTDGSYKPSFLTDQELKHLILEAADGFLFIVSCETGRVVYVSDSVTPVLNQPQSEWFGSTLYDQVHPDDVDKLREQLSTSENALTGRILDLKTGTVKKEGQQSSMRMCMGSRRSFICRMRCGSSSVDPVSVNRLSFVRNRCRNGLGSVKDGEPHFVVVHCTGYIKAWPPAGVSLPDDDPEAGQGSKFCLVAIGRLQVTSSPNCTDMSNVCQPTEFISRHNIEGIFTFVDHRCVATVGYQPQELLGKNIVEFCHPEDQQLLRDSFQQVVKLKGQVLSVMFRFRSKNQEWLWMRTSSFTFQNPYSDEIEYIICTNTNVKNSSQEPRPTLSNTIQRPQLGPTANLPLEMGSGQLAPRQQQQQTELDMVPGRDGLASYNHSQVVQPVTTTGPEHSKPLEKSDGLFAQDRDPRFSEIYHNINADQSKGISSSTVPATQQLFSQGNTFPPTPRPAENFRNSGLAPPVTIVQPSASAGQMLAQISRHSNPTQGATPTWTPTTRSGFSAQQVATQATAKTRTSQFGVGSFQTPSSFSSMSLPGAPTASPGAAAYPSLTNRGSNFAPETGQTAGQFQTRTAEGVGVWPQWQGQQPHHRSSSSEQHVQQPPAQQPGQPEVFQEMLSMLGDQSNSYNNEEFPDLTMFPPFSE

For `C/C(=C\CCc1ccoc1)CC/C=C(\C)CCCC1=CC(=O)OC1` [FUROSPONGOLIDE], the IC50 (usually the midpoint of a concentration-inhibition curve) with MCF7 [1] was above 30000 nM; with MCF7 [4] it was 29000 nM; with PC-3 [7] it was above 30000 nM; in the data set with T47D [9], 14000 nM; with PC-3 [10] it was above 30000 nM; in the data set with MDA-MB-231 [12], above 30000 nM. Also, the IC50 in [14] was 2900 nM; in [17], above 30000 nM; in the data set with T47D [20], above 30000 nM; in [23] it was 10900 nM; in data set [24], above 30000 nM; with MDA-MB-231 [26], above 30000 nM. Besides, the inhibition entry (in data set [2]; in data set [19]; in the data set on T47D [21]) was “Active” each time. Also, the inhibition – broadly, the percentage by which the read-out fell short of the control – at 30 µM in the data set with T47D [3] came to 26%. The result in the data set on T47D [5], in the data set on T47D [8] and in the data set with T47D [18] was inactive. Moreover, the inhibition entry (in the data set on T47D [6]; in data set [11]) was “inactive” throughout. Also, the inhibition in [13] is 97%; in the data set with T47D [16] it was “Dose-dependent effect”. The inhibition at 10 µM in the data set on T47D [15] was 38%. For the same compound, the outcome with T47D [22] was Active. Further, the selectivity ratio in data set [25] is above 10.

Regarding `CC(=O)C1=CC[C@H]2[C@]3(C)CC[C@H]4C(C)(C)CCC[C@]4(CO)[C@H]3C[C@H](O)[C@]2(C)[C@H]1C=O`, the IC50 stood at 700 nM in the data set with MCF7 [1]; 900 nM in the data set with PC-3 [7]; 1000 nM in the data set with T47D [9]; 400 nM in [14]; 500 nM in [17]; 1600 nM in the data set on T47D [20]. For the same compound, the IC50 amounted to 200 nM in data set [23] and 800 nM in [24]. The selectivity ratio in data set [27] came to 3.

For the compound `COC(=O)[C@]12CCCC(C)(C)[C@@H]1CC[C@@]1(C)[C@@H]3CC=C(C(C)=O)[C@H](C=O)[C@@]3(C)C(=O)C[C@@H]12`, the IC50 with MCF7 [1] came out at 6800 nM; in the data set on MCF7 [4] it was 6100 nM; with PC-3 [7], 10200 nM; in the data set with T47D [9], 5500 nM; in the data set with PC-3 [10] it was 6400 nM; with MDA-MB-231 [12], 2000 nM. Moreover, the IC50 in data set [14] worked out at 2700 nM; in data set [17] it was 7700 nM; in the data set on T47D [20], 10800 nM; in data set [23], 1000 nM; in [24], 9000 nM; with MDA-MB-231 [26], 1900 nM.

Regarding `CC(=O)C1=CC[C@H]2[C@]3(C)CC[C@H]4C(C)(C)CCC[C@]4(CO)[C@H]3CC(=O)[C@]2(C)[C@H]1C=O`, the IC50 with MCF7 [1] amounted to 600 nM; in the data set with MCF7 [4], 600 nM; in the data set on PC-3 [7], 1100 nM; in the data set with T47D [9], 1200 nM; in the data set with PC-3 [10], 800 nM; in the data set on MDA-MB-231 [12] it was 300 nM. Besides, the 50% inhibitory concentration (IC50) came to 500 nM in data set [14]; 900 nM in [17]; 1800 nM with T47D [20]; 200 nM in data set [23]; 1000 nM in data set [24]; 300 nM with MDA-MB-231 [26].
